Structures are written as SMILES.

This note sets out measurements from ChEMBL document CHEMBL3526127, “Absorption, elimination, and metabolism of CS-1036, a novel α-amylase inhibitor in rats and monkeys, and the relationship between gastrointestinal distribution and suppression of glucose absorption” (Drug Metab Dispos, 2013).

Series [1] can be described thus: Drug metabolism in monkey intestinal S9 fractions at 0.42 uCi/ml assessed as metabolite formation in presence of NADPH after 1 hr at 37 degC by LC-MS/MS method. The note with it: cynomolgus monkey, s9, 1 h.
Series [2] can be described thus: Drug excretion in F344 rat urine at 1 mg/kg, po administered as single dose after 24 hrs by scintillation counting method. The class given is ADME, organism-based. On the set-up: dose 1 mg/kg, route oral. The note with it: in vivo. Summed up:
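[14C]-labelled drug (1 mg/kg, 42.2 µCi/kg) was given orally to fasted F344 rats (164–168 g, n = 3). Urine and feces were collected to 24 h; feces were homogenized in 9 volumes of water, combusted and counted. Parent fraction came from the excreted radioactivity times the radio-HPLC (HILIC) peak-area ratio; mean ± S.D.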

The nature of series [3]: Drug metabolism in F344 rat urine assessed as 1,4-dideoxy-1,4-imino-D-arabinitol formation by LC-MS/MS method. The class given is ADME, tissue-based.
Series [4] can be described thus: Drug metabolism in monkey liver S9 fractions at 0.42 uCi/ml assessed as metabolite formation in presence of NADPH after 1 hr at 37 degC by LC-MS/MS method. The note with it: rhesus monkey, s9, 1 h. The class given is ADME, subcellular, Macaca mulatta, Liver S9 fraction.
A short description of series [5]: Drug excretion in cynomolgus monkey urine at 3 mg/kg, iv administered as single dose after 0 to 336 hrs by scintillation counting method. The note with it: in vivo. On the set-up: dose 3 mg/kg, route intravenous. The class given is ADME, organism-based, Macaca fascicularis.
Series [6] concerns Rattus norvegicus. As to the kind of experiment: Total drug excretion in F344 rat at 1 mg/kg, iv administered as single dose after 0 to 168 hrs by scintillation counting method. The class given is ADME, organism-based. On the set-up: dose 1 mg/kg, route intravenous. The note with it: in vivo. Summed up: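 Fasted F344 rats (n = 4) received [14C]-labelled drug at 1 mg/kg (41.9 µCi/kg), iv via tail vein or oral. They were housed in metabolic cages. Urine and feces were collected to 168 h, and expired CO2 was trapped in 2-aminoethanol/2-methoxyethanol to 48 h. Radioactivity was counted by liquid scintillation, feces after homogenization. Results are % of dose.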

Series [7] concerns Rattus norvegicus. As to the kind of experiment: Total drug excretion in bile duct cannulated F344 rat at 1 mg/kg, iv administered as single dose after 0 to 48 hrs by scintillation counting method. More on the design: dose 1 mg/kg, route intravenous. The note with it: in vivo. The class given is ADME, organism-based. The method, boiled down:
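Under ether anesthesia, the common bile duct of fasted F344 rats was cannulated. After recovery, rats received 1 mg/kg (41.9 µCi/kg) of the 14C-labelled compound iv or by oral gavage (n = 4). They were kept in Bollman cages, and bile was collected at 0–6, 6–24, 24–30 and 30–48 h at 4°C. Radioactivity was measured by liquid scintillation counting as % of dose.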

The nature of series [8]: Drug excretion in cynomolgus monkey feces at 3 mg/kg, iv administered as single dose after 0 to 336 hrs by scintillation counting method. The class given is ADME, organism-based, Macaca fascicularis. More on the design: dose 3 mg/kg, route intravenous. The note with it: in vivo. The method, boiled down:
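Fasted cynomolgus monkeys (n = 4) received [14C]-labelled drug at 3 mg/kg, iv via saphenous vein (191 µCi/kg) or orally by stomach catheter (156.5 µCi/kg). Urine, feces and water cage-wash were collected to 336 h. Samples were counted by liquid scintillation; feces were homogenized in 4-fold water. Results are % of dose, mean ± S.D.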

The nature of series [9]: Drug excretion in bile duct cannulated F344 rat bile at 1 mg/kg, iv administered as single dose after 0 to 48 hrs by scintillation counting method. The class given is ADME, organism-based. On the set-up: dose 1 mg/kg, route intravenous. The note with it: in vivo. Summed up:
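Common bile duct was cannulated under diethyl ether in fasted F344 rats. After recovery, [14C]-labelled drug (1 mg/kg, 41.9 µCi/kg) was given iv via tail vein or by oral gavage (n = 4). Rats were held in Bollman cages and bile was collected at 4°C over 0–48 h intervals. Bile was counted by liquid scintillation; % of dose.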

Series [10] in a line: Drug excretion in F344 rat feces at 1 mg/kg, po administered as single dose after 0 to 168 hrs by scintillation counting method. The class given is ADME, organism-based. More on the design: dose 1 mg/kg, route oral. The note with it: in vivo. The method, boiled down: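 Fasted F344 rats (152–156 g iv via tail vein; 154–159 g oral; n = 4) received [14C]-labelled drug at 1 mg/kg (41.9 µCi/kg). Animals were kept in metabolic cages; urine and feces were collected to 168 h, and expired CO2 was trapped in 2-aminoethanol/2-methoxyethanol (1:1) to 48 h. Samples were counted by liquid scintillation (feces homogenized). Results are % of dose, mean ± S.D.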

Series [11] can be described thus: Clearance in cynomolgus monkey at 1 mg/kg, iv administered as single dose by LC-MS/MS method. The note with it: in vivo. More on the design: dose 1 mg/kg, route intravenous. The class given is ADME, organism-based, Macaca fascicularis. The method, boiled down:
(§1)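 Fasted male F344 rats (146–185 g) and male cynomolgus monkeys (3.48–4.29 kg), n = 4 each, received a single iv dose; monkeys had 2-week washouts between doses. Blood was sampled up to 48 h and plasma stored at […]. Plasma parent was quantified by LC-MS/MS with a deuterated internal standard. CL = dose/AUC0–inf by noncompartmental analysis; mean ± S.D.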

The nature of series [12]: AUClast in F344 rat at 10 mg/kg, po administered as single dose by LC-MS/MS method. The class given is ADME, organism-based. On the set-up: time 0 - last, dose 10 mg/kg, route oral. The note with it: plasma. The method, boiled down:
(§2)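 Fasted male F344 rats (146–185 g) or male cynomolgus monkeys (3.48–4.29 kg), n = 4 per dose, given single iv or oral dose of 0.3, 1.0, 3.0 or 10.0 mg/kg; monkeys dosed with 2-week washouts. Blood sampled to 48 h; plasma stored frozen. LC-MS/MS with deuterated internal standard. Noncompartmental analysis: AUClast by trapezoidal rule; AUC0–inf = AUClast + Ctz/terminal rate constant; mean ± S.D.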

A short description of series [13]: Half life in cynomolgus monkey at 0.3 mg/kg, iv administered as single dose by LC-MS/MS method. The class given is ADME, organism-based, Macaca fascicularis. More on the design: dose 0.3 mg/kg, route intravenous. The note with it: in vivo. The method, boiled down: (§3)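 Male F344 rats (146–185 g) and male cynomolgus monkeys (3.48–4.29 kg), n = 4 each, fasted overnight, received single iv or oral doses of 0.3, 1.0, 3.0 or 10.0 mg/kg. Monkeys had 2-week washouts between doses. Plasma was sampled to 48 h and assayed by LC-MS/MS with deuterated internal standard. Noncompartmental analysis: tmax observed; t1/2 by regression on ≥3 terminal log points; Vss = dose·AUMC/(AUC0–inf)²; Foral = oral/iv AUC0–inf at the same dose.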

A short description of series [14]: Clearance in cynomolgus monkey at 0.3 mg/kg, iv administered as single dose by LC-MS/MS method. The class given is ADME, organism-based, Macaca fascicularis. More on the design: dose 0.3 mg/kg, route intravenous. The note with it: in vivo. The method, boiled down: as §1
The nature of series [15]: AUC (0 to infinity) in F344 rat at 1 mg/kg, iv administered as single dose by LC-MS/MS method. The note with it: plasma. The class given is ADME, organism-based. On the set-up: time infinity, dose 1 mg/kg, route intravenous. The method, boiled down:
as §2

A short description of series [16]: AUC (0 to infinity) in cynomolgus monkey at 1 mg/kg, po administered as single dose by LC-MS/MS method. The class given is ADME, organism-based, Macaca fascicularis. On the set-up: dose 1 mg/kg, route oral, time infinity. The note with it: plasma. The method, boiled down:
as §2

The nature of series [17]: AUClast in cynomolgus monkey at 1 mg/kg, iv administered as single dose by LC-MS/MS method. The class given is ADME, organism-based, Macaca fascicularis. More on the design: time 0 - last, dose 1 mg/kg, route intravenous. The note with it: plasma. Summed up: as §2
The nature of series [18]: Half life in cynomolgus monkey at 1 mg/kg, po administered as single dose by LC-MS/MS method. The class given is ADME, organism-based, Macaca fascicularis. More on the design: dose 1 mg/kg, route oral. The note with it: in vivo. Summed up:
as §3

The nature of series [19]: Cmax in F344 rat at 1 mg/kg, po administered as single dose by LC-MS/MS method. The note with it: in vivo. On the set-up: dose 1 mg/kg, route oral. The class given is ADME, organism-based. Summed up: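 Fasted male F344 rats (146–185 g) and cynomolgus monkeys (3.48–4.29 kg), n = 4 each, received a single oral dose; monkeys had 2-week washouts. Plasma sampled up to 48 h, stored at […], assayed by LC-MS/MS with a deuterated internal standard. Cmax taken from observed data by noncompartmental analysis; mean ± S.D. (n = 3 or 4).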

`C[C@H]1O[C@@H](O[C@H]2[C@H](O)[C@@H](O)[C@@H](O[14C@H]3[14C@H](O)[14CH2]N[14C@@H]3[14CH2]O)O[C@@H]2CO)[C@H](O)[C@@H](O)[C@@H]1O`: the Drug metabolism entry is on record as “metabolite_not_detected” in [1], “metabolite_detected” in [3] and “metabolite_not_detected” in series [4]. In addition, the Drug excretion stood at 1.4% in series [2]; 81.13% in series [5]; 95.85% with Rattus norvegicus [6]; 0.37% with Rattus norvegicus [7]; 0.66% in [8]; 0.37% in series [9]. Besides, in [10], the Drug excretion was found to be 80.28%.

Usually clearance stands for the volume of plasma or blood freed of the substance per unit of time. The AUC(0-t) is exposure summed from dosing to a finite time, without extrapolation to infinity. One may read the half-life as the time in which the quantity being followed falls by half. As usually defined, the AUC(0-inf) is total exposure, with the tail of the curve extrapolated. Usually Cmax stands for the highest concentration seen after dosing. Take `C[C@H]1O[C@@H](O[C@H]2[C@H](O)[C@@H](O)[C@@H](O[C@H]3[C@H](O)CN[C@@H]3CO)O[C@@H]2CO)[C@H](O)[C@@H](O)[C@@H]1O`: the clearance was found to be 2.84 mL/min/kg in [11] and 2.55 mL/min/kg in [14]. Also, the AUC(0-t) is 1050 ng·h/mL in series [12] and 5870 ng·h/mL in [17]. The half-life is 2.51 h in series [13] and 1.29 h in [18]. Further, the AUC(0-inf) in series [15] came out at 4930 ng·h/mL; in [16], 57.9 ng·h/mL. This compound showed a Cmax in series [19] of 45.5 ng/mL.
